# Assay results published in ChEMBL document CHEMBL3425411, “Synthesis of β-Carboline-Based N-Heterocyclic Carbenes and Their Antiproliferative and Antimetastatic Activities against Human Breast Cancer Cells” (J Med Chem, 2015).
# Calls of active or inactive are those of the source. The rule behind the calls is not given here.
# Tests used:
# [1] = molecular target: c-Jun N-terminal kinase, JNK (Homo sapiens) (UniProt P45983+P53779+P45984); assay: Inhibition of SAPK/JNK phosphorylation in human MDA-MB-231 cells at 7.5 to 10 uM after 24 hrs by Western blot analysis; type: cell-based
# How it was run: (§1)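 MDA-MB-231 cells treated 24 h, then lysed in RIPA buffer. 40 μg protein run on 10–15% SDS–PAGE and transferred to PVDF. Blocked in 5% milk, probed overnight at 4 °C with primary antibodies (phospho- and total ERK1/2, JNK, p38, cleaved caspase-3), then HRP secondary. ECL detection with β-actin as loading control. Blots representative of three experiments.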
# MDA-MB-231 [2] = assay: Antimigratory activity against human MDA-MB-231 cells at 1 to 7.5 uM after 12 to 24 hrs by wound healing assay; type: functional, cell-based
# How it was run: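 2 × 10⁵ cells were plated in six-well plates and scratched with a 200 μL tip. Debris was removed, then cells were treated (0, 1, 2.5, 5, 7.5 μM; or 0–5 μM). The wound was photographed at 0, 12 and 24 h under 100× phase contrast. Area was measured as percent wound closure versus control. Three independent experiments, mean ± SEM.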
# MDA-MB-231 [3] = assay: Downregulation of survivin expression in human MDA-MB-231 cells at 7.5 to 10 uM after 24 hrs by Western blot analysis; type: functional, cell-based
# How it was run: (§2)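 Cells were treated for 24 h. Lysates were made in RIPA buffer, and 40 μg protein was resolved on 10–15% SDS-PAGE and transferred to PVDF. Membranes were blocked with 5% milk and probed overnight at 4 °C with primary antibodies, then HRP secondaries. Detection was by ECL with β-actin as loading control. Blots represent three independent experiments.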
# MDA-MB-231 [4] = assay: Cell cycle arrest in human MDA-MB-231 cells assessed as accumulation at G2/M phase at 2.5 uM after 24 hrs by propidium iodide staining-based flow cytometric analysis (reference value: 18.2 to 23.1%); type: functional
# MDA-MB-231 [5] = assay: Induction of apoptosis in human MDA-MB-231 cells assessed as early apoptotic cells at 12.5 uM after 24 hrs by annexin V-propidium iodide/Alexa Fluor 488 staining-based flow cytometric analysis (reference value: 4.05 to 4.68%); type: functional
# MDA-MB-231 [6] = assay: Cell cycle arrest in human MDA-MB-231 cells assessed as accumulation at G0/G1 phase at 10 uM after 24 hrs by propidium iodide staining-based flow cytometric analysis (reference value: 44.3 to 47.1%); type: functional
# [7] = molecular target: Matrix metalloproteinase-9 (Homo sapiens) (UniProt P14780); assay: Inhibition of MMP-9 in human MDA-MB-231 cells at 1 to 7.5 uM after 24 hrs by gelatin zymographic method; type: cell-based
# How it was run: (§3)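 MDA-MB-231 cells, 1 × 10⁵ per well, treated 24 h with 0, 1, 2.5, 5 or 7.5 μM. Conditioned medium centrifuged and equal protein loaded on 8% SDS–PAGE containing 0.1% gelatin, run at 80 V. Triton X-100 washes, then developed 20 h at 37 °C in Tris-HCl pH 7.5 with NaCl, CaCl₂ and ZnCl₂. Coomassie stain, then destain.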
# MDA-MB-231 [8] = assay: Cell cycle arrest in human MDA-MB-231 cells assessed as accumulation at S phase at 10 uM after 24 hrs by propidium iodide staining-based flow cytometric analysis (reference value: 32.5 to 34.7%); type: functional
# MDA-MB-231 [9] = assay: Cell cycle arrest in human MDA-MB-231 cells assessed as accumulation at G2/M phase at 10 uM after 24 hrs by propidium iodide staining-based flow cytometric analysis (reference value: 18.2 to 23.1%); type: functional
# MDA-MB-231 [10] = assay: Upregulation of cleaved caspase-3 expression in human MDA-MB-231 cells at 7.5 to 10 uM after 24 hrs by Western blot analysis; type: functional, cell-based; how it was run: as §1
# [11] = molecular target: Mitogen-activated protein kinase; ERK1/ERK2 (Homo sapiens) (UniProt P27361+P28482); assay: Inhibition of ERK1/2 phosphorylation in human MDA-MB-231 cells at 7.5 to 10 uM after 24 hrs by Western blot analysis; type: cell-based; how it was run: as §1
# MDA-MB-231 [12] = assay: Downregulation of CDC25C expression in human MDA-MB-231 cells at 7.5 to 10 uM after 24 hrs by Western blot analysis; type: functional, cell-based; how it was run: as §2
# MDA-MB-231 [13] = assay: Downregulation of CDK1 expression in human MDA-MB-231 cells at 7.5 to 10 uM after 24 hrs by Western blot analysis; type: functional, cell-based; how it was run: as §2
# MDA-MB-231 [14] = assay: Downregulation of cyclin B expression in human MDA-MB-231 cells at 7.5 to 10 uM after 24 hrs by Western blot analysis; type: functional, cell-based; how it was run: as §2
# MDA-MB-231 [15] = assay: Downregulation of Bcl-XL expression in human MDA-MB-231 cells at 7.5 to 10 uM after 24 hrs by Western blot analysis; type: functional, cell-based; how it was run: as §2
# MDA-MB-231 [16] = assay: Downregulation of Bcl-2 expression in human MDA-MB-231 cells at 7.5 to 10 uM after 24 hrs by Western blot analysis; type: functional, cell-based; how it was run: as §2
# MDA-MB-231 [17] = assay: Induction of apoptosis in human MDA-MB-231 cells assessed as early apoptotic cells at 2.5 uM after 24 hrs by annexin V-propidium iodide/Alexa Fluor 488 staining-based flow cytometric analysis (reference value: 4.05 to 4.68%); type: functional
# MDA-MB-231 [18] = assay: Induction of apoptosis in human MDA-MB-231 cells assessed as late apoptotic cells at 12.5 uM after 24 hrs by annexin V-propidium iodide/Alexa Fluor 488 staining-based flow cytometric analysis (reference value: 2.08 to 3.78%); type: functional
# How it was run: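 MDA-MB-231 cells, about 2 × 10⁵ per well, seeded in triplicate and treated for 24 h in RPMI-1640 with 10% FBS. Stained with Alexa Fluor 488 annexin V and propidium iodide, then read by flow cytometry. AV+/PI+ events were counted as late apoptotic and reported as percentage of cells relative to control. Three independent experiments, mean ± SEM.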
# [19] = molecular target: 72 kDa type IV collagenase (Homo sapiens) (UniProt P08253); assay: Inhibition of MMP-2 in human MDA-MB-231 cells at 1 to 7.5 uM after 24 hrs by gelatin zymographic method; type: cell-based; how it was run: as §3
# MDA-MB-231 [20] = assay: Antiinvasive activity against human MDA-MB-231 cells at 2.5 uM after 48 hrs by transwell assay; type: functional, cell-based
# How it was run: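 Matrigel (growth factor reduced, diluted in serum-free medium) coated on 8 μm pore polycarbonate transwell membranes, set 2 h at 37 °C. 30 000 cells/well seeded in RPMI-1640 with 1% FBS plus compound; lower chamber had 10% FBS as chemoattractant. After 48 h, non-invaded cells were swabbed off and invaded cells were methanol-fixed and stained with 0.1% crystal violet. At least 10 random fields were counted and expressed versus control.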
# [21] = molecular target: MAP kinase p38 (Homo sapiens) (UniProt O15264+Q15759+Q16539+P53778); assay: Induction of p38 MAPK phosphorylation in human MDA-MB-231 cells at 7.5 to 10 uM after 24 hrs by Western blot analysis; type: cell-based; how it was run: as §1
# MDA-MB-231 [22] = assay: Induction of apoptosis in human MDA-MB-231 cells assessed as PARP cleavage at 7.5 to 10 uM after 24 hrs by Western blot analysis; type: functional, cell-based; how it was run: as §2
# 72 kDa type IV collagenase (Homo sapiens), sequence (P08253 110-660 limits assumed): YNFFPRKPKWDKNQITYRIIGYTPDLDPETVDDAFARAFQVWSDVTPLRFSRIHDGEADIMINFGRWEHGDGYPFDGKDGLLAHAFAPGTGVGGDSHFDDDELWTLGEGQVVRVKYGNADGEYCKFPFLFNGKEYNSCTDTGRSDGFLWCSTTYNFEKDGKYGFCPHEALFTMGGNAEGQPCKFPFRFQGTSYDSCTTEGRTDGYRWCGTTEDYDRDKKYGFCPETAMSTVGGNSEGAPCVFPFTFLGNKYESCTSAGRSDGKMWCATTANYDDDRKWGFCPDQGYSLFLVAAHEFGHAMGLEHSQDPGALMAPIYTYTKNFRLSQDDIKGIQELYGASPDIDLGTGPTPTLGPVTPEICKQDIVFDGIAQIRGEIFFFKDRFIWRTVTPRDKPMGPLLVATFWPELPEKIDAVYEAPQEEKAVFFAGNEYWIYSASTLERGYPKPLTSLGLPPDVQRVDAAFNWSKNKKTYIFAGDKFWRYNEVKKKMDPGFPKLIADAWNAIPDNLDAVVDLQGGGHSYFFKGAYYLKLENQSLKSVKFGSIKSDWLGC
# Mitogen-activated protein kinase; ERK1/ERK2 (Homo sapiens), sequence (P27361 whole entry, looked up): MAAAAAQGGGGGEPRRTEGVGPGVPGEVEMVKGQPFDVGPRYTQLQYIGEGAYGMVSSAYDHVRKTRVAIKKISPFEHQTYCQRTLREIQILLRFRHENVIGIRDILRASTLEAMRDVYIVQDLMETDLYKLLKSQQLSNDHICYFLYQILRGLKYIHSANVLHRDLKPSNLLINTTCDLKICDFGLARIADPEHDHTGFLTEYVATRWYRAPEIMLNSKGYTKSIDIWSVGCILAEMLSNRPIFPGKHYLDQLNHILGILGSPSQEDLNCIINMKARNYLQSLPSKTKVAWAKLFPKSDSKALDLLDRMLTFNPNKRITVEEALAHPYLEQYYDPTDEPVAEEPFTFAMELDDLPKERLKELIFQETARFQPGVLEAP
# Mitogen-activated protein kinase; ERK1/ERK2 (Homo sapiens), sequence (P28482 whole entry, looked up): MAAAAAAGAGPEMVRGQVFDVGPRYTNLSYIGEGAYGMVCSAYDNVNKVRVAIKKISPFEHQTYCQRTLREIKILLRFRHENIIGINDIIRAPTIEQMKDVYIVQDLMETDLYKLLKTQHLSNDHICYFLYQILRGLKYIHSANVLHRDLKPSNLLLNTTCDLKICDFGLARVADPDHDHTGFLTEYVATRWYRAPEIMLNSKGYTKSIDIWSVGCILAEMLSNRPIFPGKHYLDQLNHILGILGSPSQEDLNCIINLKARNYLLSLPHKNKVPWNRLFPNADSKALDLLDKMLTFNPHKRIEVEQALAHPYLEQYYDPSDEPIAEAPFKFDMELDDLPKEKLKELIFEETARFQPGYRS
# Matrix metalloproteinase-9 (Homo sapiens), sequence (P14780 whole entry): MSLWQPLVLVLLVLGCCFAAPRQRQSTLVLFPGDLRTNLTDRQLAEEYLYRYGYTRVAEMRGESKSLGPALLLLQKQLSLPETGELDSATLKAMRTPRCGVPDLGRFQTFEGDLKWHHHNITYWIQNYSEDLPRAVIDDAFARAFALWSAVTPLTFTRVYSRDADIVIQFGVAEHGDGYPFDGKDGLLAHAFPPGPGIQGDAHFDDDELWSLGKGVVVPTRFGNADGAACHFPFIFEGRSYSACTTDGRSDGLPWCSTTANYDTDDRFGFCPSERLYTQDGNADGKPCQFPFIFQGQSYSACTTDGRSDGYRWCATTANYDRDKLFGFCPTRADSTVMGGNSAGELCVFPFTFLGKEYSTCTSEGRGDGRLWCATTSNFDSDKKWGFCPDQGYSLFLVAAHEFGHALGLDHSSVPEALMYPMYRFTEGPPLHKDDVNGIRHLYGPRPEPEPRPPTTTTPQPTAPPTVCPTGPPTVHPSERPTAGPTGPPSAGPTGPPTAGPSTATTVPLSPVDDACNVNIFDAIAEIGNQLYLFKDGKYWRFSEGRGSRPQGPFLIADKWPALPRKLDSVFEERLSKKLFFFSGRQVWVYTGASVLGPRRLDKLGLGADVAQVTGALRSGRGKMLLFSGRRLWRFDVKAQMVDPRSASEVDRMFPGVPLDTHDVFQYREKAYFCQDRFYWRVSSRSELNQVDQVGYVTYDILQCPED
SMILES,inhibition [1],Activity (MDA-MB-231 [2]),Activity (MDA-MB-231 [3]),Activity (MDA-MB-231 [4]) [%],Activity (MDA-MB-231 [5]) [%],Activity (MDA-MB-231 [6]) [%],inhibition [7],Activity (MDA-MB-231 [8]) [%],Activity (MDA-MB-231 [9]) [%],Activity (MDA-MB-231 [10]),inhibition [11],Activity (MDA-MB-231 [12]),Activity (MDA-MB-231 [13]),Activity (MDA-MB-231 [14]),Activity (MDA-MB-231 [15]),Activity (MDA-MB-231 [16]),Activity (MDA-MB-231 [17]) [%],Activity (MDA-MB-231 [18]) [%],inhibition [19],Activity (MDA-MB-231 [20]),further results
COC(=O)c1cc2c3ccccc3[nH]c2c2cn(-c3ccc(C)cc3Br)c[n+]12.[Cl-],Active,Active,Active,23.6,64.96,35.3,Active,26.3,38.2,Active,Active,Active,Active,Active,Active,Active,5.42,17.42,Active,Active,Activity [21]: Active; Activity (MDA-MB-231 [22]): Active
COC(=O)c1cc2c3ccccc3[nH]c2c2cn(-c3ccc(F)cc3Cl)c[n+]12.[Cl-],–,–,–,23.4,–,–,–,–,–,–,–,–,–,–,–,–,2.21,–,–,–,–
COC(=O)c1cc2c3ccccc3[nH]c2c2cn(-c3ccc(C(F)(F)F)cc3)c[n+]12.[Cl-],Active,Active,Active,22.8,31.17,31.1,Active,29.7,39,Active,Active,Active,Active,Active,Active,Active,4.4,13.43,Active,Active,Activity [21]: Active; Activity (MDA-MB-231 [22]): Active
